In ChEMBL document CHEMBL4007417, “Target Elucidation by Cocrystal Structures of NADH-Ubiquinone Oxidoreductase of Plasmodium falciparum (PfNDH2) with Small Molecule To Eliminate Drug-Resistant Malaria” (J Med Chem, 2017):
The source made the active and inactive calls. No cut-off for these calls is given here.

Experiments:
[1] = system: Plasmodium falciparum; assay: Antimalarial activity against chloroquine/quinine/sulfadoxine-pyrimethamine/amodiaquine-resistant asexual blood stage Plasmodium falciparum PC26 after 72 hrs by SYBR green-based fluorometric analysis; type: functional; settings: PC26, 72 h
In short: (§1)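 Mid-ring-stage cultures (~6-10 h post-invasion) at 1% parasitemia and 2% hematocrit, in triplicate. Twofold serial dilutions from a top concentration of 100 nM. Incubated 72 h at 37 °C under 5% CO2/5% O2/90% N2. Lysis buffer containing 5×SYBR Green I added, 20 min in the dark, fluorescence read at ex 485/em 538 nm. EC50 derived.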

[2] = system: Plasmodium falciparum; assay: Antimalarial activity against chloroquine/quinine/sulfadoxine-pyrimethamine/amodiaquine-resistant asexual blood stage Plasmodium falciparum Dd2 after 72 hrs by SYBR green-based fluorometric analysis; type: functional; settings: Dd2, 72 h; in short: as §1
[3] = system: Plasmodium falciparum; assay: (§2) Antimalarial activity against quinine-resistant asexual blood stage Plasmodium falciparum 3D7 assessed as reduction in parasite recrudescence at 10 times EC50 for 72 hrs measured after 28 days post invasion by Giemsa staining-based light microscopic analysis; type: functional
In short: (§3)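 Parasite cultures exposed for 72 h to 10× EC50 of inhibitor. Drug then removed and cultures maintained for 28 days post treatment. Recrudescence monitored by microscopy.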

[4] = system: Plasmodium yoelii; assay: Antimalarial activity against Plasmodium yoelii YM infected in BALB/c mouse assessed as mouse survival at 30 mg/kg, sc administered BID for 4 days starting at 96 hrs post infection, 8 hrs apart by Giemsa-staining based microscopic analysis; type: functional
In short: (§4)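 Mice inoculated with 1×106 P. yoelii parasites. Subcutaneous dosing for 4 days starting 96 h post infection, given once daily or twice daily 8 h apart. Parasitemia followed on Giemsa-stained blood smears. Survival recorded at 40 days post infection; groups of n=3. DMSO-only mice served as untreated controls.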

[5] = system: Plasmodium yoelii; assay: Antimalarial activity against Plasmodium yoelii YM infected in BALB/c mouse assessed as mouse survival at 10 mg/kg, sc administered BID for 4 days starting at 96 hrs post infection, 8 hrs apart by Giemsa-staining based microscopic analysis; type: functional; in short: as §4
[6] = system: HeLa; assay: Cytotoxicity against human HeLa cells assessed as reduction in cell viability up to 2 uM after 48 hrs by MTT assay; type: cell-based
In short: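 HeLa cell viability measured by MTT assay with compound at concentrations up to 2 µM.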

[7] = system: Plasmodium yoelii; assay: Antimalarial activity against Plasmodium yoelii YM infected in BALB/c mouse assessed reduction in parasitemia at 30 mg/kg/day, sc for 4 days by Giemsa-staining based microscopic analysis; type: functional, organism-based
In short: (§5)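 P. yoelii-infected mice, n=3 per group. Subcutaneous injection once daily for 4 days starting at 96 h post infection. Parasitemia followed on blood-smear microscopy, with inhibition measured at 24 h post treatment. Cure time taken as the minimum period to cure all mice; survival recorded at 40 days. DMSO controls included.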

[8] = system: Plasmodium falciparum; assay: as §2, with “chloroquine/quinine/sulfadoxine-pyrimethamine/amodiaquine-resistant” for “quinine-resistant”, “Dd2” for “3D7”; type: functional; in short: as §3
[9] = system: Plasmodium yoelii; assay: Antimalarial activity against Plasmodium yoelii YM infected in BALB/c mouse assessed as time duration for parasite cure at 30 mg/kg, sc administered BID for 4 days starting at 96 hrs post infection, 8 hrs apart by Giemsa-staining based microscopic analysis; type: functional
In short: (§6)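 P. yoelii-infected mice, n=3 per group. Subcutaneous injection twice daily, 8 h apart, for 4 days starting at 96 h post infection. Growth inhibition read from blood smears at 24 h post treatment. Cure time taken as the minimum period to cure all mice in the group. DMSO controls included.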

[10] = system: Plasmodium falciparum; assay: Antimalarial activity against Plasmodium falciparum 3D7 assessed as alteration of parasite morphology at 10 times EC50 dosed at ring stage […] by Giemsa staining-based light microscopic analysis; type: functional, organism-based
[11] = system: Plasmodium yoelii; assay: Antimalarial activity against Plasmodium yoelii YM infected in BALB/c mouse assessed as parasite cure level at 10 mg/kg, ip administered on days 1 post infection by Giemsa-stained microscopic analysis; type: functional, organism-based
In short: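 Mice (groups of three) inoculated with 1×10^6 P. yoelii parasites. Single intraperitoneal dose of 10, 30 or 90 mg/kg given 24 h after inoculation. DMSO-only untreated group included. Outcome followed by blood-smear microscopy for cure, with survival scored at 40 days post infection.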

[12] = system: Plasmodium yoelii; assay: Antimalarial activity against Plasmodium yoelii YM infected in BALB/c mouse assessed as parasite growth inhibition at 30 mg/kg, sc administered QD for 4 days starting at 96 hrs post infection by Giemsa-staining based microscopic analysis; type: functional; settings: read-out: GI; in short: as §5
[13] = system: Plasmodium falciparum; assay: Antimalarial activity against […] asexual blood stage Plasmodium falciparum 3D7 after 72 hrs by SYBR green-based fluorometric analysis; type: functional; settings: 3D7, 72 h; in short: as §1
[14] = system: Plasmodium falciparum; assay: Antimalarial activity against multi drug-resistant asexual blood stage Plasmodium falciparum Fab9 after 72 hrs by SYBR green-based fluorometric analysis; type: functional; settings: Fab9, 72 h; in short: as §1
[15] = system: Plasmodium falciparum; assay: Antimalarial activity against dihydroartemisinin-resistant asexual blood stage Plasmodium falciparum 803 after 72 hrs by SYBR green-based fluorometric analysis; type: functional; settings: Plasmodium falciparum, 803, 72 h; in short: as §1
[16] = system: Plasmodium falciparum; assay: Antimalarial activity against quinine-resistant asexual blood stage Plasmodium falciparum C2A after 72 hrs by SYBR green-based fluorometric analysis; type: functional; in short: as §1
[17] = system: Plasmodium yoelii; assay: Antimalarial activity against Plasmodium yoelii YM infected in BALB/c mouse assessed as time duration for parasite cure at 90 mg/kg, sc administered BID for 4 days starting at 96 hrs post infection, 8 hrs apart by Giemsa-staining based microscopic analysis; type: functional; in short: as §6
[18] = system: Plasmodium yoelii; assay: Antimalarial activity against Plasmodium yoelii YM infected in BALB/c mouse assessed as parasite growth inhibition at 5 mg/kg, sc administered QD for 4 days starting at 2 hrs post infection by Giemsa-staining based microscopic analysis; type: functional; settings: read-out: GI
In short: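 P. yoelii-infected mice, n=3 per group. Subcutaneous injection once daily for 4 days starting at 2 h post infection. Growth inhibition determined at 24 h post treatment by blood-smear microscopy. Cure time taken as the minimum period to cure all mice in the group.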

[19] = system: Plasmodium yoelii; assay: Antimalarial activity against Plasmodium yoelii YM infected in BALB/c mouse assessed as parasite growth inhibition at 30 mg/kg, sc administered BID for 4 days starting at 96 hrs post infection, 8 hrs apart by Giemsa-staining based microscopic analysis; type: functional; settings: read-out: GI; in short: as §6
[20] = system: Plasmodium yoelii; assay: Antimalarial activity against Plasmodium yoelii YM infected in BALB/c mouse assessed as mouse survival at 5 mg/kg, sc administered QD for 4 days starting at 2 hrs post infection by Giemsa-staining based microscopic analysis; type: functional
In short: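 Mice inoculated with 1×106 P. yoelii parasites, then dosed subcutaneously once daily for 4 days starting 2 h post infection. Parasitemia followed by microscopy of blood smears. Survival scored at 40 days post infection in groups of n=3 mice. DMSO-only controls.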

[21] = system: Plasmodium yoelii; assay: Antimalarial activity against Plasmodium yoelii YM infected in BALB/c mouse assessed as mouse survival at 30 mg/kg, sc administered QD for 4 days starting at 96 hrs post infection by Giemsa-staining based microscopic analysis; type: functional; in short: as §4
[22] = system: Plasmodium falciparum; assay: Antimalarial activity against multi drug-resistant asexual blood stage Plasmodium falciparum D10 after 72 hrs by SYBR green-based fluorometric analysis; type: functional; settings: D10, 72 h; in short: as §1
[23] = system: Plasmodium falciparum; assay: Antimalarial activity against dihydroartemisinin-resistant asexual blood stage Plasmodium falciparum 803 assessed as reduction in parasite recrudescence at 10 times EC50 for 72 hrs measured after 28 days post invasion by Giemsa staining-based light microscopic analysis; type: functional; in short: as §3
[24] = system: Plasmodium falciparum; assay: Antimalarial activity against chloroquine/quinine-resistant asexual blood stage Plasmodium falciparum S35 after 72 hrs by SYBR green-based fluorometric analysis; type: functional; settings: S35, 72 h; in short: as §1
[25] = system: Plasmodium falciparum; assay: Antimalarial activity against sulfadoxine-pyrimethamine/mefloquine resistant asexual blood stage Plasmodium falciparum CP286 after 72 hrs by SYBR green-based fluorometric analysis; type: functional; settings: CP286, 72 h; in short: as §1
[26] = system: Plasmodium yoelii; assay: Antimalarial activity against Plasmodium yoelii YM infected in BALB/c mouse assessed as parasite growth inhibition at 90 mg/kg, sc administered BID for 4 days starting at 96 hrs post infection, 8 hrs apart by Giemsa-staining based microscopic analysis; type: functional; settings: read-out: GI; in short: as §6
[27] = system: Plasmodium falciparum; assay: Antimalarial activity against chloroquine-resistant asexual blood stage Plasmodium falciparum GB4 after 72 hrs by SYBR green-based fluorometric analysis; type: functional; settings: GB4, 72 h; in short: as §1
[28] = system: Plasmodium falciparum; assay: Antimalarial activity against mid/late trophozoite stage of Plasmodium falciparum 3D7 assessed as reduction in parasitemia at 10 times EC50 administered at synchronized early ring stages and then removed from culture at 2 hrs intervals after 34 hrs paraiste invasion stage and measured till 40 hrs post invasion by SYBR green-based fluorometric analysis; type: functional; set-up: scale not given: the % may be the effect or the level left
In short: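 Synchronized early-ring P. falciparum 3D7 treated with about 10×EC50 compound. Compound removed at 2 h intervals starting at t=34 h (trophozoite), then parasites returned to compound-free medium. Maturation through a single ~48 h asexual cycle followed.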

[29] = system: Plasmodium yoelii; assay: Antimalarial activity against Plasmodium yoelii YM infected in BALB/c mouse assessed as mouse survival at 90 mg/kg, sc administered BID for 4 days starting at 96 hrs post infection, 8 hrs apart by Giemsa-staining based microscopic analysis; type: functional; in short: as §4
[30] = system: Plasmodium yoelii; assay: Antimalarial activity against Plasmodium yoelii YM infected in BALB/c mouse assessed as parasite growth inhibition at 10 mg/kg, sc administered BID for 4 days starting at 96 hrs post infection, 8 hrs apart by Giemsa-staining based microscopic analysis; type: functional; settings: read-out: GI; in short: as §6
[31] = system: Plasmodium yoelii; assay: Antimalarial activity against Plasmodium yoelii YM infected in BALB/c mouse assessed as time duration for parasite cure at 30 mg/kg, sc administered QD for 4 days starting at 96 hrs post infection by Giemsa-staining based microscopic analysis; type: functional; in short: as §5

SMILES: Cc1c(-c2ccc(Cc3ccc(SC(F)(F)F)cc3)cc2)[nH]c2cccc(F)c2c1=O
- EC50 [1]: 4.42 nM
- EC50 [2]: 2.1 nM
- Activity [3]: Active
- survival at 30 mg/kg [4]: 100%
- survival at 10 mg/kg [5]: 0%
- Activity [6]: Non-Toxic
- Activity [7]: Active
- Activity [8]: Active
- Time [9]: 15 days
- Activity [10]: Active
- Activity [11]: inactive
- inhibition in vivo at 30 mg/kg [12]: 77.4%
- EC50 [13]: 5.69 nM
- EC50 [14]: 5.46 nM
- EC50 [15]: 4.66 nM
- EC50 [16]: 5.26 nM
- Time [17]: 14 days
- inhibition in vivo at 5 mg/kg [18]: 0%
- inhibition in vivo at 30 mg/kg [19]: 99.8%
- survival at 5 mg/kg [20]: 0%
- survival at 30 mg/kg [21]: 66.7%
- EC50 [22]: 7.7 nM
- Activity [23]: Active
- EC50 [24]: 4.82 nM
- EC50 [25]: 6.24 nM
- inhibition in vivo at 90 mg/kg [26]: 100%
- EC50 [27]: 3.17 nM
- Activity [28]: >=50%
- survival at 90 mg/kg [29]: 100%
- inhibition in vivo at 10 mg/kg [30]: 0%
- Time [31]: 18 days
